Data set [1] deals with Mus musculus. Put plainly: Induction of flushing response in ip dosed C57/BL6 mouse. The format is organism-based, C57Bl/6. Particulars: in vivo. The procedure, abridged:
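Male C57Bl/6 mice, 8-10 weeks, anesthetized with Nembutal i.p. (80 mg/10 ml/kg). Laser Doppler perfusion imaging centred on the ventral right ear. After a 3 min baseline, vehicle or agonist is given i.p. (5 ml/kg) and readings continue about 15 min. Output is % change from pre-injection baseline, 3-26 animals per group.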

The test system of data set [2] is Mus musculus. Put plainly: Reduction of free fatty acid level in ip dosed C57/BL6 mouse plasma after 10 mins. The format is functional, organism-based. Particulars: C57Bl/6. The procedure, abridged:
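Male C57Bl/6 mice, 8-10 weeks (~25 g), fasted 16 hr, dosed i.p. with compound in PBS or PBS vehicle (5 ml/kg). Killed after 10 min; cardiac blood taken and serum obtained by centrifugation at 4°C. NEFA measured colorimetrically with the NEFA-C two-reagent kit, 37°C incubations, A550. Three or more experiments in triplicate; one-way ANOVA with Bonferroni.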

Data set [3] concerns Adipocyte. The data set is described as follows: Inhibition of isoproterenol-induced lipolysis in human subcutaneous adipocytes after 5 hrs.
The test system of data set [4] is Rattus norvegicus. The data set is described as follows: Reduction of free fatty acid level in po dosed Sprague-Dawley rat plasma relative to baseline. The format is functional. On the set-up: scale not given: the % may be the effect or the level left. The procedure, abridged: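 Male Sprague-Dawley rats, 7-10 weeks (~350 g), jugular vein cannulated, fasted 16 hr. Baseline blood drawn, then oral vehicle (PBS, 5% HPBCD or 0.5% methylcellulose) or drug at 2 ml/kg. Blood sampled via cannula at set times; serum NEFA assayed by NEFA-C kit, A550. Expressed as % baseline FFA, four or more independent experiments.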

The test system of data set [5] is Mus musculus. The data set is described as follows: Inhibition of nicotinic acid induced flushing response in ip dosed C57/BL6 mouse. Format: functional, organism-based. Particulars: C57Bl/6. The method in brief:
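Laser Doppler ear flushing in anesthetized male C57Bl/6 mice. Vehicle or competing agonist is given i.p. together with Nembutal, 10 min before baseline. After a 3 min baseline, nicotinic acid 30 mg/kg i.p. is injected. Response is % change from pre-nicotinic acid baseline, 5 or 11 animals per group.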

Molecules are shown by their SMILES. pEC50: −log10 of the molar value. Activity calls are given as the source filed them. The rule behind the calls is not given here.

One may read the pEC50 as −log10 of the EC50, conventionally taken in molar units. For the compound `Cc1cc(C(=O)O)n[nH]1`, the figures for the Activity entry in data set [1], in data set [2] and in data set [4] were “Toxic”, “Dose-dependent effect” and 75%, respectively. In data set [3], this compound had a pEC50 of 5.85.

For `O=C(O)c1cccnc1` [NIACIN], the Activity result in data set [1] is “Toxic”. The pEC50 in data set [3] was 6.05.

In the case of `O=C(O)c1cc(Cc2cccc(Cl)c2)[nH]n1`, the Activity entry in data set [1] is on record as “Non-toxic”.

For `O=C(O)c1cc(Cc2cccc(Cl)c2)n[nH]1`, the Activity entry was “Dose-dependent effect” in data set [2] and 75% in data set [4]. In data set [5], the result was Active. The pEC50 in data set [3] is 4.14.

Regarding `O=C(O)c1cc(Cc2cccc(F)c2)[nH]n1`, the Activity entry is “Non-toxic” in data set [1], “Dose-dependent effect” in data set [2] and 75% in data set [4]. The same compound had a pEC50 in data set [3] of 4.49.

`CC(C)c1cc(C(=O)O)n[nH]1`: the values for the Activity entry in data set [1], in data set [2] and in data set [4] were “Non-toxic”, “Dose-dependent effect” and 75%, respectively.

With `O=C(O)c1cc(Cc2cccc(Br)c2)[nH]n1`, the Activity result was “Non-toxic” in data set [1], “Dose-dependent effect” in data set [2] and 75% in data set [4]. For the same compound, the pEC50 in data set [3] is 3.99.

On to `Cc1cc(C(=O)O)on1`, for which the Activity entry in data set [1] is “Toxic”; in data set [4] it was 75%. The compound further gave a pEC50 in data set [3] of 5.28.

(Values after ChEMBL document CHEMBL1147980, “Nicotinic acid receptor agonists differentially activate downstream effectors” (J Biol Chem, 2007).)
